In assay [1] the target is T1, Cholecystokinin receptor type A (Homo sapiens, UniProt P32238, T117V/T118S). In kind it is cell-based, CHO.
Assay [2] addresses T2, Cholecystokinin receptor type A (Homo sapiens, UniProt P32238, N98T). In kind it is cell-based, CHO.
For assay [3], the target named is T2, Cholecystokinin receptor type A. In kind it is cell-based, CHO. This is another data set of the same source.
Assay [4] deals with T3, Gastrin/cholecystokinin type B receptor (Homo sapiens, UniProt P32239).
T3 sequence (P32239 whole entry): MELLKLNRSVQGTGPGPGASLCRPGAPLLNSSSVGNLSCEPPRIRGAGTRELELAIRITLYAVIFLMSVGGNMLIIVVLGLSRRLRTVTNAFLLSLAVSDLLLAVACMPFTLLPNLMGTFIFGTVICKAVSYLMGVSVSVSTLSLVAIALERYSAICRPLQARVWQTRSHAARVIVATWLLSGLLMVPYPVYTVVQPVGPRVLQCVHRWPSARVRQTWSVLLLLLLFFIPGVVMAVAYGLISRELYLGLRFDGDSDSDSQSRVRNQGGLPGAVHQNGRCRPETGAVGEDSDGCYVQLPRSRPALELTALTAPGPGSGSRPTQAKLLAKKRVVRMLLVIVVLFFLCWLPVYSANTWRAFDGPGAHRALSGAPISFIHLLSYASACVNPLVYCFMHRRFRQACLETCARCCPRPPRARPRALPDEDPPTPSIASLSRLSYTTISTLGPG
In kind it is cell-based, CHO.

The target of assay [5] is T4, Gastrin/cholecystokinin type B receptor (Homo sapiens) (UniProt P32239).
T4 sequence (whole entry): T3 sequence (P32239 whole entry)
Briefly: Activity at CCK2R (unknown origin) expressed in CHO cells assessed as stimulation of intracellular calcium responses. In kind it is functional, cell-based. The method, boiled down:
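Intact CHO cell lines stably expressing CCK1R or CCK2R; intracellular calcium measured after adding compound alone. […] Peak responses and EC50 values taken from concentration-response curves. Duplicate determinations, at least three independent experiments, means ± S.E.M.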

Assay [6] concerns the target T5, Cholecystokinin receptor type A (Homo sapiens, UniProt P32238).
T5 sequence (P32238 whole entry): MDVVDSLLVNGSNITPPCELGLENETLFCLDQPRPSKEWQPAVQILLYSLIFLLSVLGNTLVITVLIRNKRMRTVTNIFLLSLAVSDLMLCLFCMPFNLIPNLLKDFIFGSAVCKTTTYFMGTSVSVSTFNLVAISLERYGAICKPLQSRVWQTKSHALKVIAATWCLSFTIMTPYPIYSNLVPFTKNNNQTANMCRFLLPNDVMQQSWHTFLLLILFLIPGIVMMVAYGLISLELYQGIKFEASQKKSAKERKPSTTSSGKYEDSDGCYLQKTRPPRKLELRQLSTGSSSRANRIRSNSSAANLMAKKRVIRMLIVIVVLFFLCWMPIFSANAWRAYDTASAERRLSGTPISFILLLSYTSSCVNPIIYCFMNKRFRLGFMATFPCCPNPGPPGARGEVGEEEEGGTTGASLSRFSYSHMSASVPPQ
Briefly: Activity at CCK1R (unknown origin) expressed in CHO cells assessed as stimulation of intracellular calcium responses. In kind it is functional, cell-based. The method, boiled down:
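Intact CHO cell lines stably expressing CCK1R or CCK2R; intracellular calcium measured after adding compound alone. Peak responses and EC50 values taken from concentration-response curves. Duplicate determinations, at least three independent experiments, means ± S.E.M.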
(Calcium flux is commonly read through the fluorescence of an indicator in the cells.)

Assay [7] concerns the target T6, Cholecystokinin receptor type A (Homo sapiens, UniProt P32238). In kind it is cell-based. The following applies: cho.
Assay [8] deals with T7, Cholecystokinin receptor type A (Homo sapiens, UniProt P32238, L356H). In kind it is cell-based, CHO.
T7 sequence (P32238 whole entry L356H): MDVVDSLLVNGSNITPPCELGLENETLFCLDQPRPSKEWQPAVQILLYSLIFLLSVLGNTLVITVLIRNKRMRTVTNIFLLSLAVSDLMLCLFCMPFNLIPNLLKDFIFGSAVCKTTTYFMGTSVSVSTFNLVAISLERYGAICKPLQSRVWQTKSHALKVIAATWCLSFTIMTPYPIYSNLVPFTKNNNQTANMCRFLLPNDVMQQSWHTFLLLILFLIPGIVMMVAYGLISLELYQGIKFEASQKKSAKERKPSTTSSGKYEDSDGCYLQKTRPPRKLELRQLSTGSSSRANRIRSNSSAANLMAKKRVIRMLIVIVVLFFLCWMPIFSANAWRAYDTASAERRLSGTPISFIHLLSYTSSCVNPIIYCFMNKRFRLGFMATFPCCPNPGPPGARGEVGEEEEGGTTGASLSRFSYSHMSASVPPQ
The target of assay [9] is T7, Cholecystokinin receptor type A. In kind it is cell-based, CHO. The source holds these as a separate data set.
Assay [10] concerns the target T1, Cholecystokinin receptor type A. In kind it is cell-based, CHO. The source holds these as a separate data set.
The target of assay [11] is T8, Cholecystokinin receptor type A (Homo sapiens) (UniProt P32238).
T8 sequence (whole entry): T5 sequence (P32238 whole entry)
The following applies: CHO, 1 uM.

Assay [12] deals with T6, Cholecystokinin receptor type A. In kind it is cell-based. The following applies: cho. This is another data set of the same source.
Assay [13] deals with T3, Gastrin/cholecystokinin type B receptor. In kind it is cell-based, CHO. This is another data set of the same source.
The target in assay [14] is T6, Cholecystokinin receptor type A. In kind it is cell-based. The following applies: cho. This is another data set of the same source.
In assay [15] the target is T5, Cholecystokinin receptor type A. In kind it is cell-based, CHO.
For assay [16] the target is unchanged. In kind it is cell-based, CHO. This is another data set of the same source.
The target in assay [17] is T3, Gastrin/cholecystokinin type B receptor. In kind it is cell-based, CHO. This is another data set of the same source.
Assay [18] deals with T5, Cholecystokinin receptor type A. In kind it is functional, cell-based. The following applies: cho.

Calls of active or inactive are those of the source. The calls are words filed in the database; no cut-off is given here.

T2 sequence (P32238 whole entry N98T): as the sequence (P32238 whole entry L356H) above, with N98T, H356L counted along it
T1 sequence (P32238 whole entry T117V/T118S): as the sequence (P32238 whole entry L356H) above, with T117V, T118S, H356L counted along it

A word on the IC50: it is the concentration that gives 50% inhibition. As a reminder, the EC50 is the concentration at which the effect is half-maximal. For the compound `COc1ccc(N(C)C(=O)CN2C(=O)C(NC(=O)Nc3ccccc3)C(=O)N(c3ccccc3)c3ccccc32)cc1` (stereo not given), the IC50 is 334 nM in assay [1]; 40.3 nM in assay [2]; 875 nM in assay [3] (read-out: IC50); 20.3 nM in [4]; 151 nM in [7]; 153 nM in [8]. Moreover, the IC50 was 233 nM in assay [9]; 50.2 nM in assay [10]; “Not Active” in assay [12]; 48.6 nM in assay [13]; over 1000 nM in assay [14]. In addition, in [5], the outcome was inactive. For the same compound, in [6], the EC50 was 90 nM. Also, in assay [11], the inhibition entry is “inactive”.
Regarding `CC(C)N(C(=O)CN1C(=O)[C@H](NC(=O)Nc2cccc(C(=O)O)c2)C(=O)N(c2ccccc2)c2ccccc21)c1ccccc1`, the IC50 in assay [15] was 128 nM; in assay [16], 105 nM; in assay [17], 2.7 nM; in assay [13], 5.6 nM. Further, the outcome in assay [5] was inactive. In addition, the EC50 in [6] was 0.8 nM; in assay [18], “Not Active”.
Regarding `O=C(CN1C(=O)C(NC(=O)Nc2ccccc2)C(=O)N(c2ccccc2)c2ccccc21)Nc1ccccc1` (stereo not given), the IC50 result in assay [3] (cho) and in assay [12] was “Not Active” each time. Besides, the result in assay [5] was inactive. For the same compound, in assay [11], the inhibition entry is “inactive”.

The values are drawn from ChEMBL document CHEMBL3407371, “Elimination of a cholecystokinin receptor agonist 'trigger' in an effort to develop positive allosteric modulators without intrinsic agonist activity” (Bioorg Med Chem Lett, 2015).
